ChEMBL document CHEMBL4765360, “Design, synthesis and biological evaluation of novel potent STAT3 inhibitors based on BBI608 for cancer therapy” (Eur J Med Chem, 2020)
Calls of active or inactive are those of the source. The calls are words filed in the database; no cut-off is given here.

Experiments:
[1] = target: T1, Signal transducer and activator of transcription 3 (Homo sapiens, UniProt P40763); assay: Inhibition of STAT3 in human MDA-MB-231 cells assessed as reduction in Cyclin D1 expression incubated for 24 hrs by Western blot analysis; format: cell-based; conditions: dose 0.75-3 µM
T1 sequence (P40763 whole entry): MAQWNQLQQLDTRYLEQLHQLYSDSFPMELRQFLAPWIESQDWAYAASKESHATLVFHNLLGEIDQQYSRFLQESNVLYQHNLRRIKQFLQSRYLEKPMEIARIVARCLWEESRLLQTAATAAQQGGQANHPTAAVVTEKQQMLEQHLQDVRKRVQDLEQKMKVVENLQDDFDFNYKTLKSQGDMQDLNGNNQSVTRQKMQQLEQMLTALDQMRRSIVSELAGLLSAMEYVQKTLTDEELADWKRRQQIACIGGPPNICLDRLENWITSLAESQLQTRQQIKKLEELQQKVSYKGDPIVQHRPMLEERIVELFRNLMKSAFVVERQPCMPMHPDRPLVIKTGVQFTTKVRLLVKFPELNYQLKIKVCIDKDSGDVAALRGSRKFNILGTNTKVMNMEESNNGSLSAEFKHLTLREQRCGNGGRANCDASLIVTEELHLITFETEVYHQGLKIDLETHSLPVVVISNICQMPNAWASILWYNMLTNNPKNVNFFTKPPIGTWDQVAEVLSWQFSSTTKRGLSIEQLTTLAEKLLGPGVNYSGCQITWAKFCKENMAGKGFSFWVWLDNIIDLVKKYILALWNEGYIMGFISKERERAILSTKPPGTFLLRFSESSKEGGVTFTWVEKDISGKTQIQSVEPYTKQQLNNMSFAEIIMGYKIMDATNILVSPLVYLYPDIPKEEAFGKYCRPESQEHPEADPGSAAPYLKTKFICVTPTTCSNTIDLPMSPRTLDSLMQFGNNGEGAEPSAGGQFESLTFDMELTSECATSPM
Summary of the method: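 MDA-MB-231 cells treated with a range of concentrations for 24 h. RIPA lysates with PMSF, 40 µg protein/lane, on 10% SDS-PAGE, then PVDF. Blocked in 5% milk/TBST for 2 h. Primary antibodies to STAT3, p-STAT3(Y705), STAT1, p-STAT1(Y701), c-Myc and Cyclin D1 overnight at 4 °C; GAPDH as loading control. HRP secondary for 1 h; ECL detection.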

[2] = target: T1, Signal transducer and activator of transcription 3; assay: Inhibition of STAT3 in human MDA-MB-231 cells assessed as reduction in STAT3 Y705 phosphorylation in cytoplasm at 3 uM incubated for 24 hrs by immunofluorescence staining based fluorescence microscopy; format: subcellular
Summary of the method: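 MDA-MB-231 cells at 1×10^4 per dish, adhered overnight, then exposed to 3.0 µM for 24 h. Fixed in 4% paraformaldehyde and permeabilized with 0.5% Triton X-100. Blocked in 5% BSA for 1 h. Anti-p-STAT3 primary overnight at 4 °C, then Alexa Fluor 546 anti-rabbit for 1 h at RT. Hoechst nuclear stain; imaged by fluorescence microscopy.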

MDA-MB-231 [3] = assay: Induction of apoptosis in human MDA-MB-231 cells assessed as late apoptotic cells at 1 uM incubated for 24 hrs by annexin V-FITC and PI staining based flow cytometry analysis (reference value: 3.72 %); format: functional
MDA-MB-231 [4] = assay: Induction of apoptosis in human MDA-MB-231 cells assessed as necrotic cells at 1 uM incubated for 24 hrs by annexin V-FITC and PI staining based flow cytometry analysis (reference value: 0.23 %); format: functional

**Q.** Which inhibition [1] does the source give for `COc1ccc(NC2=CC(=O)c3cc(C(C)=O)oc3C2=O)cc1` here?
**A.** Dose-dependent effect

**Q.** And the inhibition [2]?
**A.** Active

**Q.** And the Activity (MDA-MB-231 [3])?
**A.** 6.51%

**Q.** What about the Activity (MDA-MB-231 [4]) of the same molecule?
**A.** 0.41%
